Test results taken from ChEMBL document CHEMBL1157040, “Anti-HSV-1 activity and mechanism of action of some new synthesized substituted pyrimidine, thiopyrimidine and thiazolopyrimidine derivatives” (2010).

Columns and labels:
Assay type in all cases: functional
Conditions in all cases: Human alphaherpesvirus 1, Vero
[1] = tested on: Human alphaherpesvirus 1; test: Antiviral activity against HSV1 infected in african green monkey Vero cells assessed as inhibition of plaque formation at 5 ug/mL after 1 hr relative to control
Procedure, shortened: (§1)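 Plaque reduction in Vero cells (DMEM, 10% FBS, pH 7.2–7.4). Virus–compound mixture inoculated onto monolayer for 1 h adsorption. Overlay of DMEM with 2% agarose, incubated at 37 °C until plaques formed. Fixed with 10% formalin for 2 h and stained with crystal violet. % inhibition = (untreated count − treated count)/untreated count × 100.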

[2] = tested on: Human alphaherpesvirus 1; test: Antiviral activity against HSV1 infected in african green monkey Vero cells assessed as inhibition of plaque formation at 2 ug/mL after 1 hr relative to control; procedure, shortened: as §1
[3] = tested on: Human alphaherpesvirus 1; test: Antiviral activity against HSV1 infected in african green monkey Vero cells assessed as reduction of plaque formation at 40 ug/mL treated 1 hr after infection measured after 1 hr by replication assay relative to control
Procedure, shortened: (§2)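 Replication format. Vero cells seeded at 10⁵ cells/ml and grown 2 days at 37 °C. Infected with HSV-1 at 10⁴ PFU/well for 1 h at 37 °C, then unadsorbed virus washed off three times with supplement-free medium. Plaques formed, fixed, stained and counted. % reduction calculated against infected control wells.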

[4] = tested on: Human alphaherpesvirus 1; test: Antiviral activity against HSV1 infected in african green monkey Vero cells assessed as reduction of plaque formation at 30 ug/mL treated 1 hr after infection measured after 1 hr by replication assay relative to control; procedure, shortened: as §2
[5] = tested on: Human alphaherpesvirus 1; test: Antiviral activity against HSV1 infected in african green monkey Vero cells assessed as reduction of plaque formation at 30 ug/mL pretreated 1 hr before infection measured after 1 hr by virucidal assay relative to control
Procedure, shortened: (§3)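 Virucidal format. 10⁷ PFU HSV-1 in serum-free DMEM mixed with compound for 1 h. Mixture serially diluted 10-fold three times, and each dilution applied to Vero monolayers (10⁵ cells/ml, grown 2 days) for 1 h. DMEM overlay added, incubated at 37 °C, fixed and stained. % plaque reduction calculated against virus not pretreated with compound.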

[6] = tested on: Human alphaherpesvirus 1; test: Antiviral activity against HSV1 infected in african green monkey Vero cells assessed as reduction of plaque formation at 40 ug/mL pretreated 2 hrs before infection measured after 1 hr by adsorption assay relative to control
Procedure, shortened: (§4)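 Adsorption format. Vero cells seeded at 10⁵ cells/ml and grown 2 days at 37 °C. Compound in supplement-free medium coincubated with cells for 2 h at 4 °C, then washed three times. HSV-1 at 10⁴ PFU/well added to pretreated cells for 1 h. Agarose–DMEM overlay, 37 °C until plaques, formalin fix and crystal violet stain. % plaque reduction calculated against untreated infected cells.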

[7] = tested on: Human alphaherpesvirus 1; test: Antiviral activity against HSV1 infected in african green monkey Vero cells assessed as reduction of plaque formation at 30 ug/mL pretreated 2 hrs before infection measured after 1 hr by adsorption assay relative to control; procedure, shortened: as §4
[8] = tested on: Human alphaherpesvirus 1; test: Antiviral activity against HSV1 infected in african green monkey Vero cells assessed as reduction of plaque formation at 20 ug/mL pretreated 2 hrs before infection measured after 1 hr by adsorption assay relative to control; procedure, shortened: as §4
[9] = tested on: Human alphaherpesvirus 1; test: Antiviral activity against HSV1 infected in african green monkey Vero cells assessed as reduction of plaque formation at 20 ug/mL pretreated 1 hr before infection measured after 1 hr by virucidal assay relative to control; procedure, shortened: as §3
[10] = tested on: Human alphaherpesvirus 1; test: Antiviral activity against HSV1 infected in african green monkey Vero cells assessed as reduction of plaque formation at 20 ug/mL treated 1 hr after infection measured after 1 hr by replication assay relative to control; procedure, shortened: as §2

Structure (SMILES) | inhibition at 5 µg/mL [1] | inhibition at 2 µg/mL [2] | further results
COc1ccc(C2C(=O)C(c3ccc4c(c3)CCCC4)N=C3SCC(=O)N32)cc1OC (stereo not given) | 0% | 0% | 
COc1ccc(C2NC(SC(C(C)=O)C(C)=O)=NC(c3ccc4c(c3)CCCC4)C2=O)cc1OC (stereo not given) | 95% | 90% | inhibition at 40 µg/mL [3]: 0%; inhibition at 30 µg/mL [4]: 0%; inhibition at 30 µg/mL [5]: 28%; inhibition at 40 µg/mL [6]: 0%; inhibition at 30 µg/mL [7]: 0%
COc1ccc(C2OC2C(=O)c2ccc3c(c2)CCCC3)cc1OC (stereo not given) | 57% | 24% | 
Cc1ccc(C2C(O)C(c3ccc4c(c3)CCCC4)=NN2c2ccccc2)cc1 (stereo not given) | 76% | 76% | 
COc1ccc(C2C(=O)C(c3ccc4c(c3)CCCC4)N=C3SC(C(C)=O)=C(C)N32)cc1OC (stereo not given) | 14% | 0% | 
COc1ccc(C2C(=O)C(c3ccc4c(c3)CCCC4)N=C3SC(C)C(=O)N32)cc1OC (stereo not given) | 100% | 90% | inhibition at 20 µg/mL [8]: 0%; inhibition at 30 µg/mL [4]: 80%; inhibition at 20 µg/mL [9]: 92%; inhibition at 20 µg/mL [10]: 60%; inhibition at 30 µg/mL [5]: 95%; inhibition at 30 µg/mL [7]: 0%
COc1ccc(C2C(=O)C(c3ccc4c(c3)CCCC4)N=c3s/c(=C/c4ccc(Cl)cc4)c(=O)n32)cc1OC (stereo not given) | 0% | 0% | 
Cc1ccc(C2OC2C(=O)c2ccc3c(c2)CCCC3)cc1 (stereo not given) | 0% | 0% | 
O=C(c1ccc2c(c1)CCCC2)C1OC1c1ccc(Br)cc1 (stereo not given) | 18% | 30% | 
Cc1ccc(-c2cc(-c3ccc4c(c3)CCCC4)nn2-c2ccccc2)cc1 | 26% | 3% | 
Cc1ccc(C2NC(=S)NC(c3ccc4c(c3)CCCC4)C2=O)cc1 (stereo not given) | 66% | 0% | 
COc1ccc(C2NC(=S)NC(c3ccc4c(c3)CCCC4)C2=O)cc1OC (stereo not given) | 54% | 27% | 
O=C(c1ccc2c(c1)CCCC2)C1OC(c2ccc(Br)cc2)C(C(=O)c2ccc3c(c2)CCCC3)OC1c1ccc(Br)cc1 (stereo not given) | 0% | 0% | 
COc1ccc(C2C(=O)C(c3ccc4c(c3)CCCC4)N=C3SCCC(=O)N32)cc1OC (stereo not given) | 30% | 3% | 
COc1ccc(C2NC(=O)NC(c3ccc4c(c3)CCCC4)C2=O)cc1OC (stereo not given) | 21% | 33% | 
Cc1ccc(C2NC(=N)NC(c3ccc4c(c3)CCCC4)C2=O)cc1 (stereo not given) | 0% | 4% | 
CCOC(=O)SC1=NC(c2ccc3c(c2)CCCC3)C(=O)C(c2ccc(OC)c(OC)c2)N1 (stereo not given) | 19% | 61% | 
